How the values were obtained:
[1] = system: JAR; test: Induction of PIG3 production in JAR cells at 1.1 uM; format: functional, Homo sapiens
Summary of the method: (§1)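 JAR cells were treated with compound at 1.1, 3.3, 10 or 30 μM. PIG-3 protein was measured by ELISA and normalized to cellular protein, reported as ng/mg.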

[2] = system: JAR; test: Induction of PIG3 production in JAR cells at 10 uM; format: functional, Homo sapiens; summary of the method: as §1
[3] = system: JAR; test: Induction of PIG3 production in JAR cells at 3.3 uM; format: functional, Homo sapiens; summary of the method: as §1
[4] = system: JAR; test: Induction of PIG3 production in JAR cells at 30 uM; format: functional, Homo sapiens; summary of the method: as §1
[5] = target: E3 ubiquitin-protein ligase Mdm2 (Homo sapiens, UniProt Q00987); test: Inhibition of p53-Hdm2 interaction by FP assay
Chain of E3 ubiquitin-protein ligase Mdm2 (Q00987 whole entry): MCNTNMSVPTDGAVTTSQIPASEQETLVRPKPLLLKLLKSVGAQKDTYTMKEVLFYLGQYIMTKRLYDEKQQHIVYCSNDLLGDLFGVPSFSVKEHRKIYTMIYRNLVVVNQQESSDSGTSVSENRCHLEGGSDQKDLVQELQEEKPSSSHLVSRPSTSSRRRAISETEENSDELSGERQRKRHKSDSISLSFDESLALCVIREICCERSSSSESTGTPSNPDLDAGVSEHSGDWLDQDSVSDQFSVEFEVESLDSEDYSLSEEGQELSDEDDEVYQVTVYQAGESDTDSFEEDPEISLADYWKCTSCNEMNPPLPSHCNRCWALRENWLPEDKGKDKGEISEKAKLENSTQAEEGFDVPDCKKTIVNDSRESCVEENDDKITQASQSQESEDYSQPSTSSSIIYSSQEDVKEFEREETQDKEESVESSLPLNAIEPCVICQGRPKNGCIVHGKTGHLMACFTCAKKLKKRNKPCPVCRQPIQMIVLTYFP

`CN(C)CCCN1C(=O)[C@H](c2ccc(Cl)cc2)N(Cc2ccc(Cl)cc2N)C(=O)c2cc(I)ccc21` was tested, and the Activity [1] was 36 ng/mg, the Activity [2] was -92 ng/mg and the Activity [3] was 68 ng/mg.
With `C[C@H](c1cc(O)c(Cl)cc1N)N1C(=O)c2cc(I)ccc2N(CCN2CCOCC2)C(=O)[C@@H]1c1ccc(Cl)cc1` the Activity [1] was 34 ng/mg, the Activity [2] was 111 ng/mg and the Activity [3] was 54 ng/mg.
For `CN1CCN(CCCCN2C(=O)[C@H](c3ccc(Cl)cc3)N(Cc3ccc(Cl)cc3N)C(=O)c3cc(I)ccc32)CC1`, the Activity [1] was 43 ng/mg, the Activity [2] was 32 ng/mg and the Activity [3] was 125 ng/mg.
`Nc1cc(Cl)ccc1CN1C(=O)c2cc(I)ccc2N(CCCCC(=O)O)C(=O)[C@@H]1c1ccc(Cl)cc1` gave an Activity [1] of 47 ng/mg, an Activity [2] of 196 ng/mg and an Activity [3] of 74 ng/mg.
`CN1CCN(CCCN2C(=O)[C@H](c3ccc(Cl)cc3)N(Cc3ccc(Cl)cc3N)C(=O)c3cc(I)ccc32)CC1` showed an Activity [1] of 57 ng/mg, an Activity [2] of 385 ng/mg and an Activity [3] of 198 ng/mg.
Work on `Nc1cc(Cl)ccc1CN1C(=O)c2cc(I)ccc2N(CCCN2CCOCC2)C(=O)[C@@H]1c1ccc(Cl)cc1` yielded an Activity [1] of 55 ng/mg, an Activity [2] of 375 ng/mg and an Activity [3] of 184 ng/mg.
`C[C@H](c1cc(F)c(Cl)cc1N)N1C(=O)c2cc(I)ccc2N(CCN2CCOCC2)C(=O)[C@@H]1c1ccc(Cl)cc1` was tested, and the Activity [1] was 37 ng/mg, the Activity [2] was 313 ng/mg and the Activity [3] was 110 ng/mg.
`CC(c1ccc(Cl)cc1N)N1C(=O)c2cc(I)ccc2N(CCCCC(=O)O)C(=O)[C@@H]1c1ccc(Cl)cc1` (stereo not given in full) gave an Activity [1] of 44 ng/mg and an Activity [3] of 77 ng/mg.
Molecule `COCCOCCN1C(=O)[C@H](c2ccc(Cl)cc2)N([C@H](C)c2ccc(Cl)cc2N)C(=O)c2cc(I)ccc21` has an Activity [1] of 78 ng/mg, an Activity [2] of 375 ng/mg and an Activity [3] of 218 ng/mg.
`C[C@H](c1ccc(Cl)cc1N)N1C(=O)c2cc(I)ccc2N(CCN2CCOCC2)C(=O)[C@@H]1c1ccc(Cl)cc1` was tested, and the Activity [1] was 79 ng/mg, the Activity [2] was 395 ng/mg and the Activity [3] was 234 ng/mg.
For `CC(c1ccc(Cl)cc1)N1C(=O)c2cc(I)ccc2N(CCCCC(=O)O)C(=O)[C@@H]1c1ccc(Cl)cc1` (stereo not given in full), the Activity [1] was 60 ng/mg, the Activity [2] was 208.7 ng/mg and the Activity [4] was 484.3 ng/mg. The Activity [3] was 79.7 ng/mg.
In the case of `C=CCOc1cc(Cl)ccc1CN1C(=O)c2cc(I)ccc2N(CCOCCOC)C(=O)[C@@H]1c1ccc(Cl)cc1`, the IC50 [5] is reported as > 12.5 µM.
`CN(C)CCCCN1C(=O)[C@H](c2ccc(Cl)cc2)N(Cc2ccc(Cl)cc2N)C(=O)c2cc(I)ccc21` gave an Activity [1] of 32 ng/mg, an Activity [2] of -136 ng/mg and an Activity [3] of 79 ng/mg.
In the case of `COCCOCCN1C(=O)[C@H](c2ccc(Cl)cc2)N(Cc2ccc(Cl)cc2O)C(=O)c2cc(I)ccc21`, the Activity [1] is reported as 62.3 ng/mg, the Activity [2] is reported as 99 ng/mg and the Activity [3] is reported as 74 ng/mg.

From ChEMBL document CHEMBL1138098, “Novel 1,4-benzodiazepine-2,5-diones as Hdm2 antagonists with improved cellular activity” (Bioorg Med Chem Lett, 2006)
